From ChEMBL document CHEMBL4033721, “Design, synthesis and evaluation of indole-2-carboxamides with pan anti-mycobacterial activity” (Bioorg Med Chem, 2017)
Converted amounts (≈) assume the structure as drawn.

Tested on: Mycobacteroides abscessus
Experiment: Antimycobacterial activity against Mycobacterium abscessus ATCC 19977 after 8 days by resazurin microtiter based colorimetric assay
Assay type: functional
Settings: ATCC 19977, 192 h
Method in brief: (§1)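 Resazurin microtiter plate MIC, read by visual scan for growth, in Mueller Hinton II broth. Strains include clinical isolates of M. abscessus complex, M. chelonae, M. avium, M. intracellulare, M. xenopi, P. aeruginosa PAO-1 and S. aureus ATCC 25923.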

Structure (SMILES) | MIC
O=C(NC1CCCCC1)c1cc2ccccc2[nH]1 | > 32 µg/mL
CCC12CC3CC(C1)CC(NC(=O)c1cc4ccccc4[nH]1)(C3)C2 | > 32 µg/mL
O=C(NC1CCCCCC1)c1cc2ccccc2[nH]1 | > 32 µg/mL
Cc1cc(C)c2cc(C(=O)N[C@H]3CC[C@H](C)CC3)[nH]c2c1 | ≤ 0.06 µg/mL
Cc1cc(C)c2cc(C(=O)NC3C4CC5CC(C4)CC3C5)[nH]c2c1 (stereo not given) | > 32 µg/mL
Cc1cc(C)c2cc(C(=O)NC3CCCCC3)[nH]c2c1 | 0.5 µg/mL (≈ 1.85 µM)

Tested on: Mycobacteroides abscessus
Experiment: Antimycobacterial activity against Mycobacterium abscessus isolate DCI 21 after 8 days by resazurin microtiter based colorimetric assay
Assay type: functional
Settings: isolate DCI 21, 192 h
Method in brief: as §1

Structure (SMILES) | MIC
O=C(NC1CCCCC1)c1cc2ccccc2[nH]1 | > 32 µg/mL
CCC12CC3CC(C1)CC(NC(=O)c1cc4ccccc4[nH]1)(C3)C2 | > 32 µg/mL
O=C(NC1CCCCCC1)c1cc2ccccc2[nH]1 | > 32 µg/mL
Cc1cc(C)c2cc(C(=O)N[C@H]3CC[C@H](C)CC3)[nH]c2c1 | ≤ 0.06 µg/mL
Cc1cc(C)c2cc(C(=O)NC3C4CC5CC(C4)CC3C5)[nH]c2c1 (stereo not given) | > 32 µg/mL
Cc1cc(C)c2cc(C(=O)NC3CCCCC3)[nH]c2c1 | 0.25 µg/mL (≈ 0.925 µM)

Tested on: not listed separately
Experiment: Antimycobacterial activity against Mycobacterium massiliense isolate CIP108297 after 8 days by resazurin microtiter based colorimetric assay
Assay type: functional, Mycobacterium abscessus subsp. massiliense
Settings: Mycobacteroides abscessus, isolate CIP108297, 192 h
Method in brief: as §1

Structure (SMILES) | MIC
O=C(NC1CCCCC1)c1cc2ccccc2[nH]1 | > 32 µg/mL
CCC12CC3CC(C1)CC(NC(=O)c1cc4ccccc4[nH]1)(C3)C2 | > 32 µg/mL
O=C(NC1CCCCCC1)c1cc2ccccc2[nH]1 | > 32 µg/mL
Cc1cc(C)c2cc(C(=O)N[C@H]3CC[C@H](C)CC3)[nH]c2c1 | ≤ 0.06 µg/mL
Cc1cc(C)c2cc(C(=O)NC3C4CC5CC(C4)CC3C5)[nH]c2c1 (stereo not given) | > 32 µg/mL
Cc1cc(C)c2cc(C(=O)NC3CCCCC3)[nH]c2c1 | 0.25 µg/mL (≈ 0.925 µM)

Tested on: not listed separately
Experiment: Antimycobacterial activity against Mycobacterium massiliense isolate CRM0019 after 8 days by resazurin microtiter based colorimetric assay
Assay type: functional, Mycobacterium abscessus subsp. massiliense
Settings: Mycobacteroides abscessus, isolate CRM0019, 192 h
Method in brief: as §1

Structure (SMILES) | MIC
O=C(NC1CCCCC1)c1cc2ccccc2[nH]1 | > 32 µg/mL
CCC12CC3CC(C1)CC(NC(=O)c1cc4ccccc4[nH]1)(C3)C2 | > 32 µg/mL
O=C(NC1CCCCCC1)c1cc2ccccc2[nH]1 | > 32 µg/mL
Cc1cc(C)c2cc(C(=O)N[C@H]3CC[C@H](C)CC3)[nH]c2c1 | ≤ 0.06 µg/mL
Cc1cc(C)c2cc(C(=O)NC3C4CC5CC(C4)CC3C5)[nH]c2c1 (stereo not given) | > 32 µg/mL
Cc1cc(C)c2cc(C(=O)NC3CCCCC3)[nH]c2c1 | 0.25 µg/mL (≈ 0.925 µM)

Tested on: not listed separately
Experiment: Antimycobacterial activity against Mycobacterium bolletii ATCC 14472 after 8 days by resazurin microtiter based colorimetric assay
Assay type: functional
Settings: Mycobacteroides abscessus, ATCC 14472, 192 h
Method in brief: as §1

Structure (SMILES) | MIC
O=C(NC1CCCCC1)c1cc2ccccc2[nH]1 | > 32 µg/mL
CCC12CC3CC(C1)CC(NC(=O)c1cc4ccccc4[nH]1)(C3)C2 | > 32 µg/mL
O=C(NC1CCCCCC1)c1cc2ccccc2[nH]1 | > 32 µg/mL
Cc1cc(C)c2cc(C(=O)N[C@H]3CC[C@H](C)CC3)[nH]c2c1 | ≤ 0.06 µg/mL
Cc1cc(C)c2cc(C(=O)NC3C4CC5CC(C4)CC3C5)[nH]c2c1 (stereo not given) | > 32 µg/mL
Cc1cc(C)c2cc(C(=O)NC3CCCCC3)[nH]c2c1 | 0.25 µg/mL (≈ 0.925 µM)

Tested on: Mycobacteroides chelonae
Experiment: Antimycobacterial activity against Mycobacterium chelonae ATCC 35752 after 8 days by resazurin microtiter based colorimetric assay
Assay type: functional
Settings: ATCC 35752, 192 h
Method in brief: as §1

Structure (SMILES) | MIC
O=C(NC1CCCCC1)c1cc2ccccc2[nH]1 | > 32 µg/mL
CCC12CC3CC(C1)CC(NC(=O)c1cc4ccccc4[nH]1)(C3)C2 | > 32 µg/mL
O=C(NC1CCCCCC1)c1cc2ccccc2[nH]1 | > 32 µg/mL
Cc1cc(C)c2cc(C(=O)N[C@H]3CC[C@H](C)CC3)[nH]c2c1 | ≤ 0.06 µg/mL
Cc1cc(C)c2cc(C(=O)NC3C4CC5CC(C4)CC3C5)[nH]c2c1 (stereo not given) | > 32 µg/mL
Cc1cc(C)c2cc(C(=O)NC3CCCCC3)[nH]c2c1 | 0.25 µg/mL (≈ 0.925 µM)

Tested on: Mycobacterium tuberculosis
Experiment: Antimycobacterial activity against Mycobacterium tuberculosis H37Rv MC2-6206 after 8 days by resazurin microtiter based colorimetric assay
Assay type: functional
Settings: H37Rv MC2-6206, 192 h
Method in brief: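 MIC was measured by resazurin microtiter colorimetric assay with visual growth scoring. Medium was 7H9-ADC–0.05% tyloxapol with 0.2% casaminoacids, 48 µg/ml pantothenate and 50 µg/ml L-leucine.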

Structure (SMILES) | MIC
O=C(NC1CCCCC1)c1cc2ccccc2[nH]1 | > 10 µg/mL
CCC12CC3CC(C1)CC(NC(=O)c1cc4ccccc4[nH]1)(C3)C2 | 1.25 µg/mL (≈ 3.88 µM)
O=C(NC1CCCCCC1)c1cc2ccccc2[nH]1 | > 5 µg/mL
Cc1cc(C)c2cc(C(=O)N[C@H]3CC[C@H](C)CC3)[nH]c2c1 | 0.31 µg/mL (≈ 1.09 µM)
Cc1cc(C)c2cc(C(=O)NC3C4CC5CC(C4)CC3C5)[nH]c2c1 (stereo not given) | 0.04 µg/mL (≈ 0.124 µM)
Cc1cc(C)c2cc(C(=O)NC3CCCCC3)[nH]c2c1 | 0.625 µg/mL (≈ 2.31 µM)

Tested on: Mycolicibacterium smegmatis
Experiment: Antimycobacterial activity against Mycobacterium smegmatis isolate MC2 155 after 8 days by resazurin microtiter based colorimetric assay
Assay type: functional
Settings: str. MC2 155, 192 h

Structure (SMILES) | MIC
O=C(NC1CCCCC1)c1cc2ccccc2[nH]1 | > 25 µg/mL
CCC12CC3CC(C1)CC(NC(=O)c1cc4ccccc4[nH]1)(C3)C2 | > 20 µg/mL
O=C(NC1CCCCCC1)c1cc2ccccc2[nH]1 | > 20 µg/mL
Cc1cc(C)c2cc(C(=O)N[C@H]3CC[C@H](C)CC3)[nH]c2c1 | > 20 µg/mL
Cc1cc(C)c2cc(C(=O)NC3C4CC5CC(C4)CC3C5)[nH]c2c1 (stereo not given) | > 20 µg/mL
Cc1cc(C)c2cc(C(=O)NC3CCCCC3)[nH]c2c1 | 2.5 µg/mL (≈ 9.25 µM)

Tested on: Mycobacterium avium
Experiment: Antimycobacterial activity against Mycobacterium avium isolate 104 after 8 days by resazurin microtiter based colorimetric assay
Assay type: functional
Settings: isolate 104, 192 h
Method in brief: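 M. avium 104 MICs were read by resazurin microtiter colorimetric assay in 96-well plates, with growth scored visually, in Mueller Hinton II medium.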

Structure (SMILES) | MIC
CCC12CC3CC(C1)CC(NC(=O)c1cc4ccccc4[nH]1)(C3)C2 | > 32 µg/mL
Cc1cc(C)c2cc(C(=O)N[C@H]3CC[C@H](C)CC3)[nH]c2c1 | > 32 µg/mL
Cc1cc(C)c2cc(C(=O)NC3C4CC5CC(C4)CC3C5)[nH]c2c1 (stereo not given) | > 32 µg/mL
Cc1cc(C)c2cc(C(=O)NC3CCCCC3)[nH]c2c1 | > 32 µg/mL

Tested on: Mycobacterium avium-intracellulare
Experiment: Antimycobacterial activity against Mycobacterium avium-intracellulare isolate 1956 after 8 days by resazurin microtiter based colorimetric assay
Assay type: functional
Settings: isolate 1956, 192 h
Method in brief: as §1

Structure (SMILES) | MIC
CCC12CC3CC(C1)CC(NC(=O)c1cc4ccccc4[nH]1)(C3)C2 | > 32 µg/mL
Cc1cc(C)c2cc(C(=O)N[C@H]3CC[C@H](C)CC3)[nH]c2c1 | > 32 µg/mL
Cc1cc(C)c2cc(C(=O)NC3C4CC5CC(C4)CC3C5)[nH]c2c1 (stereo not given) | > 32 µg/mL
Cc1cc(C)c2cc(C(=O)NC3CCCCC3)[nH]c2c1 | > 32 µg/mL

Tested on: Mycobacterium xenopi
Experiment: Antimycobacterial activity against wild type Mycobacterium xenopi isolate 4042 after 8 days by resazurin microtiter based colorimetric assay
Assay type: functional
Settings: isolate 4042, 192 h
Method in brief: as §1

Structure (SMILES) | MIC
CCC12CC3CC(C1)CC(NC(=O)c1cc4ccccc4[nH]1)(C3)C2 | 1 to 2 µg/mL (≈ 3.1 to 6.2 µM)
Cc1cc(C)c2cc(C(=O)N[C@H]3CC[C@H](C)CC3)[nH]c2c1 | 0.25 to 1 µg/mL (≈ 0.879 to 3.52 µM)
Cc1cc(C)c2cc(C(=O)NC3C4CC5CC(C4)CC3C5)[nH]c2c1 (stereo not given) | 0.5 to 1 µg/mL (≈ 1.55 to 3.1 µM)
Cc1cc(C)c2cc(C(=O)NC3CCCCC3)[nH]c2c1 | 1 to 2 µg/mL (≈ 3.7 to 7.4 µM)
